Assay results: ChEMBL document CHEMBL2157978, “Design, synthesis, and biological evaluation of nonsteroidal cycloalkane[d]isoxazole-containing androgen receptor modulators” (J Med Chem, 2012)
Positions count from the first letter of the chain named. pIC50: −log10 of the molar value. Values joined by “and” are separate entries in the source; they are usually repeats but may differ in a detail not shown here. Equal entries are not always repeated. Active and inactive are the calls of the source.

Columns and labels:
[1] = biological target: T1, Androgen receptor (Homo sapiens) (UniProt P10275); experiment: Agonist activity at wild type human androgen receptor expressed in COS-1 cells co-transfected with pSG5 assessed as effect on testosterone induced luciferase activity at 10 uM after 18 hrs relative untreated control; format: functional, cell-based
T1 sequence (whole entry): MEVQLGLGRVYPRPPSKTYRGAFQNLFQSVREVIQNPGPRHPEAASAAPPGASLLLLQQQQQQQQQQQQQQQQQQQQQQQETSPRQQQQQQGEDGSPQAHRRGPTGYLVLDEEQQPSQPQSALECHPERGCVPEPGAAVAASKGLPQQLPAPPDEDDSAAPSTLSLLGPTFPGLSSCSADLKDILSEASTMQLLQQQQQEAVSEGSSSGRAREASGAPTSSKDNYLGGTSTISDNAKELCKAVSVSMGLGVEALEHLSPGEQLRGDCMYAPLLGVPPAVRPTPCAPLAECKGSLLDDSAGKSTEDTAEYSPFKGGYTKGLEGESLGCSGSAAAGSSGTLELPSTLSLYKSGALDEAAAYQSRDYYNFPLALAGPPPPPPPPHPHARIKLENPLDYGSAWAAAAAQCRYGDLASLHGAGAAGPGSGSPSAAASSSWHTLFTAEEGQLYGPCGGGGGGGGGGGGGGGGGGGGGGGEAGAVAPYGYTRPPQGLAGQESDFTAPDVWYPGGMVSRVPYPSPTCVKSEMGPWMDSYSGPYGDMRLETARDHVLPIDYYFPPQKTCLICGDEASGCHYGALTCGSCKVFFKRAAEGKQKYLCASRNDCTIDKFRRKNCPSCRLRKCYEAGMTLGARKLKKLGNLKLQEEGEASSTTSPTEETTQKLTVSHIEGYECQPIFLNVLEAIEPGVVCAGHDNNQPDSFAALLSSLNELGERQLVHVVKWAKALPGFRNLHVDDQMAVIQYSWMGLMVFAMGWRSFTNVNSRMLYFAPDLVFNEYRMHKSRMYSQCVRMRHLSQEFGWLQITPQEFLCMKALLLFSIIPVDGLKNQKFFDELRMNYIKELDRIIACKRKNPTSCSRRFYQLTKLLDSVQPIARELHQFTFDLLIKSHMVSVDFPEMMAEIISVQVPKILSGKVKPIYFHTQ

[2] = biological target: Luciferin 4-monooxygenase (Photinus pyralis) (UniProt P08659); experiment: Inhibition of Photinus pyralis recombinant luciferase at 10 uM incubated for 20 mins
Method in brief: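 Purified firefly luciferase diluted to 0.1 μg/mL in 1x Reporter Lysis Buffer, with compound added from ethanol stocks (10⁻³–10⁻⁷ mol/L dilutions) in triplicate. Incubated 20 min at rt, then luciferase substrate added and luminescence read. Blank (lysis buffer) and ethanol-vehicle controls were included.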

[3] = biological target: T2, Androgen receptor (Homo sapiens, UniProt P10275); experiment: Displacement of [3H]R1881 from wild type human androgen receptor expressed in COS-1 cells co-transfected with pSG5 after 2 hrs by scintillation assay
T2 sequence (P10275 whole entry): T1 sequence (whole entry)

[4] = system: T3, Androgen receptor (Homo sapiens), P10275 [W742L]; experiment: Antagonist activity at human Androgen receptor W741L mutant expressed in COS-1 cells co-transfected with pSG5 assessed as reduction in testosterone induced luciferase activity at 10 uM after 18 hrs relative untreated control; format: functional, cell-based
T3 sequence (whole entry): T1 sequence (whole entry) with W742L
Method in brief: (§1)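 COS-1 cells were grown in DMEM with dextran-charcoal-treated FBS (2.5% during transfection). They were transfected for 24 h with pSG5-hART877A or pSG5-hARW741L, plus the pProbasin(−285/+32)-Luc reporter and a pCMVβ control.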

[5] = system: Androgen receptor (Homo sapiens), P10275 [T878A]; experiment: Antagonist activity at human Androgen receptor T877A mutant expressed in COS-1 cells co-transfected with pSG5 assessed as reduction in testosterone induced luciferase activity at 10 uM after 18 hrs relative untreated control; format: functional, cell-based; method in brief: as §1
[6] = biological target: T1, Androgen receptor (Homo sapiens); experiment: Agonist activity at wild type human androgen receptor expressed in COS-1 cells co-transfected with pSG5 assessed as effect on testosterone induced luciferase activity at 1 nM to 10 uM after 18 hrs relative untreated control; format: functional, cell-based
Method in brief: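 COS-1 cells were seeded in DMEM with 10% dextran-charcoal-treated FBS. After switching to 2.5% FBS, they were transfected for 24 h with pSG5-hAR, the pProbasin(−285/+32)-Luc reporter and a pCMVβ internal control. […] Luciferase was normalized to β-galactosidase and protein.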

[7] = biological target: T1, Androgen receptor (Homo sapiens); experiment: Potency index, ratio of RBA of (R)-bicalutamide to RBA of compound for human androgen receptor
[8] = biological target: T1, Androgen receptor (Homo sapiens); experiment: Potency index, ratio of RBA of hydroxyflutamide to RBA of compound for human androgen receptor

Chain of Luciferin 4-monooxygenase (Photinus pyralis) (P08659 whole entry): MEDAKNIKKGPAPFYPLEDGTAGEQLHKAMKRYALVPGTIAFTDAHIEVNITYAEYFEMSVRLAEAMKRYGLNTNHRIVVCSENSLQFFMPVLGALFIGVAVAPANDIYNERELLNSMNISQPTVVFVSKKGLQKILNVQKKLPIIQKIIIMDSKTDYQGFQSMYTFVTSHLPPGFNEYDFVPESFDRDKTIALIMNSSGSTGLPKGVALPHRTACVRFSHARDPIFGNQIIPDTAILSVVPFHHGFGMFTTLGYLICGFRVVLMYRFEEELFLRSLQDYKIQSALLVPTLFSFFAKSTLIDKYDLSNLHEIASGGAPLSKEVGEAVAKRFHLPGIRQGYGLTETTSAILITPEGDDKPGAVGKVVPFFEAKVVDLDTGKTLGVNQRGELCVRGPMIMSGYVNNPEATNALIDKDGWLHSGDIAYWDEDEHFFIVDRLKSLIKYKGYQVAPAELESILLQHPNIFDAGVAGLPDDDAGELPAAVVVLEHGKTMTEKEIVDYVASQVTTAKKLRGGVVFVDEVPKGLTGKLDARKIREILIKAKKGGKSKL
Chain of Androgen receptor (Homo sapiens), P10275 [T878A] (P10275 whole entry T878A): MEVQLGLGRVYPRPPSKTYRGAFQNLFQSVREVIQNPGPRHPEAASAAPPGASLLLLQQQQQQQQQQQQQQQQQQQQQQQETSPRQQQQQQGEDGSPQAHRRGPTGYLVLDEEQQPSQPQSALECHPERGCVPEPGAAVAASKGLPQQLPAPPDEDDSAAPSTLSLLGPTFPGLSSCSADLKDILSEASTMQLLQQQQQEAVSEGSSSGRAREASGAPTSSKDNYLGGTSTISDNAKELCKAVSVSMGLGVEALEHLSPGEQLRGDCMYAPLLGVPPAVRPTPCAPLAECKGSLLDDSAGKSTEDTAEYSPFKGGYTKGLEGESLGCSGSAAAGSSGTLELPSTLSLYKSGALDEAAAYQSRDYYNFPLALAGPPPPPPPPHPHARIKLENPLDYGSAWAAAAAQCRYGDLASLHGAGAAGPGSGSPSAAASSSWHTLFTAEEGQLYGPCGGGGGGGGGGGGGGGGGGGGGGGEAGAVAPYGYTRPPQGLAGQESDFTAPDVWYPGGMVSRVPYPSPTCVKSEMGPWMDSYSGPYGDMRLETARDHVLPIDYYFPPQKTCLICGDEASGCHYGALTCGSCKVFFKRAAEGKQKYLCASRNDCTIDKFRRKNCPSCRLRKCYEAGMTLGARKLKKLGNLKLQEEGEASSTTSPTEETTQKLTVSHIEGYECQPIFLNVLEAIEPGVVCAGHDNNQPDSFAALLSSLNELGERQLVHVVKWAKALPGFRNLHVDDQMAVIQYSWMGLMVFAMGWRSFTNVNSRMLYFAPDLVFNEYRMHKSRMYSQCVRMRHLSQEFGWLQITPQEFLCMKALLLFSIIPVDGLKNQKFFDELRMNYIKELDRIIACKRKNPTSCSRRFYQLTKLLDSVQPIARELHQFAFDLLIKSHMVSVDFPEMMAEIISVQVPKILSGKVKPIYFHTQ

Compound	Activity [1]	inhibition [2]	pIC50 [3]	Activity [4]	Activity [5]	Activity [6]	Ratio [7]	Ratio [8]
O=[N+]([O-])c1ccc(C2=NO[C@H]3CCCC[C@@H]23)c(C(F)(F)F)c1	inactive	inactive	6.58					
Fc1ccc(C2=NOC3CCCCCC23)c(C(F)(F)F)c1 (stereo not drawn)	inactive	inactive	6.18 and 6.09					
O=[N+]([O-])c1ccc(C2=NO[C@H]3CCC[C@@H]23)cc1C(F)(F)F	inactive	inactive	5.60					
N#Cc1ccc(C2=NOC3CCCCCC23)cc1C(F)(F)F (racemic)	inactive	inactive	7.36					
O=[N+]([O-])c1ccc(C2=NOC3CCCC23)c(C(F)(F)F)c1 (racemic)	inactive	inactive	6.57					
Fc1ccc(C2=NOC3CCCCCC23)cc1C(F)(F)F (racemic)	inactive	inactive	4.96					
O=[N+]([O-])c1ccc(C2=NO[C@H]3CCCCC[C@@H]23)c(C(F)(F)F)c1	inactive	inactive	6.41					
Fc1ccc(C2=NOC3CCCC23)cc1C(F)(F)F (racemic)	inactive	inactive	5.83					
N#Cc1ccc(C2=NOC3CCCCCCC23)cc1C(F)(F)F (racemic)	inactive	inactive	6.53					
O=[N+]([O-])c1ccc(C2=NOC3CCCCC23)cc1C(F)(F)F (racemic)	inactive	inactive	6.92	Active	Active	inactive		
O=[N+]([O-])c1ccc(C2=NO[C@@H]3CCCC[C@H]23)c(C(F)(F)F)c1	inactive	inactive	6.89					
O=[N+]([O-])c1ccc(C2=NOC3CCCCCC23)cc1C(F)(F)F (racemic)	inactive	inactive	6.98					
O=[N+]([O-])c1ccc(C2=NO[C@@H]3CCC[C@H]23)cc1C(F)(F)F	inactive	inactive	6.52					
N#Cc1ccc(C2=NOC3CCCCC23)cc1C(F)(F)F (racemic)	inactive	inactive	7.56	Active	Active	inactive	4	8
N#Cc1ccc(C2=NO[C@H]3CCC[C@@H]23)cc1C(F)(F)F	inactive	inactive	6.21					
